Series [1] addresses T1, Androgen receptor (Homo sapiens, UniProt P10275).
T1 sequence (P10275 whole entry): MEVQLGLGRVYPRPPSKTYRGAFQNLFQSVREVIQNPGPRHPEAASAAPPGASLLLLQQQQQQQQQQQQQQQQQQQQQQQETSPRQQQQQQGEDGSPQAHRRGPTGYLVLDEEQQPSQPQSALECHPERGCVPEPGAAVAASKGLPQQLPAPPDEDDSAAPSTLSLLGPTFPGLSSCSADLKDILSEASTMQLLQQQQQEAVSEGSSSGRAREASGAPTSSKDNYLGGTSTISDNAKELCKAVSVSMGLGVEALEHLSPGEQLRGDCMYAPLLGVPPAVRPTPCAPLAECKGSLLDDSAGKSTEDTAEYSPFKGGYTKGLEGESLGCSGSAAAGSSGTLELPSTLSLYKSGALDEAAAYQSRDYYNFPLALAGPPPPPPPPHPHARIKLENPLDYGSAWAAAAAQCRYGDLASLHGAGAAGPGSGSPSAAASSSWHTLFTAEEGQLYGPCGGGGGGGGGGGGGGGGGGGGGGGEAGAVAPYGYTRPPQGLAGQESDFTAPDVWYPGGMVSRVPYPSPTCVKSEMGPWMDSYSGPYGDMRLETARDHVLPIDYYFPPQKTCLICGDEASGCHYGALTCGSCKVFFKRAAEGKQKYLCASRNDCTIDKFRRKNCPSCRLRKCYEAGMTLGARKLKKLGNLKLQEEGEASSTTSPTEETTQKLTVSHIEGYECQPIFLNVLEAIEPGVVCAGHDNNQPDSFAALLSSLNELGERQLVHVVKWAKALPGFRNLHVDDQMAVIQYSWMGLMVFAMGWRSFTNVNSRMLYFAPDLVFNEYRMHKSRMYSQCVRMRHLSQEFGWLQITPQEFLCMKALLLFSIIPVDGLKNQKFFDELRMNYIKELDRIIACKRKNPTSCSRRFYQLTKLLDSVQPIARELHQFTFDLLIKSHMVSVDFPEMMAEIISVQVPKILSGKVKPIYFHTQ
Nature of the series: Displacement of [3H[DHT from androgen receptor endogenously expressed in human MDA-MB-453 cells. The class given is cell-based.

The target in series [2] is T2, Androgen receptor (Rattus norvegicus, UniProt P15207).
T2 sequence (P15207 whole entry): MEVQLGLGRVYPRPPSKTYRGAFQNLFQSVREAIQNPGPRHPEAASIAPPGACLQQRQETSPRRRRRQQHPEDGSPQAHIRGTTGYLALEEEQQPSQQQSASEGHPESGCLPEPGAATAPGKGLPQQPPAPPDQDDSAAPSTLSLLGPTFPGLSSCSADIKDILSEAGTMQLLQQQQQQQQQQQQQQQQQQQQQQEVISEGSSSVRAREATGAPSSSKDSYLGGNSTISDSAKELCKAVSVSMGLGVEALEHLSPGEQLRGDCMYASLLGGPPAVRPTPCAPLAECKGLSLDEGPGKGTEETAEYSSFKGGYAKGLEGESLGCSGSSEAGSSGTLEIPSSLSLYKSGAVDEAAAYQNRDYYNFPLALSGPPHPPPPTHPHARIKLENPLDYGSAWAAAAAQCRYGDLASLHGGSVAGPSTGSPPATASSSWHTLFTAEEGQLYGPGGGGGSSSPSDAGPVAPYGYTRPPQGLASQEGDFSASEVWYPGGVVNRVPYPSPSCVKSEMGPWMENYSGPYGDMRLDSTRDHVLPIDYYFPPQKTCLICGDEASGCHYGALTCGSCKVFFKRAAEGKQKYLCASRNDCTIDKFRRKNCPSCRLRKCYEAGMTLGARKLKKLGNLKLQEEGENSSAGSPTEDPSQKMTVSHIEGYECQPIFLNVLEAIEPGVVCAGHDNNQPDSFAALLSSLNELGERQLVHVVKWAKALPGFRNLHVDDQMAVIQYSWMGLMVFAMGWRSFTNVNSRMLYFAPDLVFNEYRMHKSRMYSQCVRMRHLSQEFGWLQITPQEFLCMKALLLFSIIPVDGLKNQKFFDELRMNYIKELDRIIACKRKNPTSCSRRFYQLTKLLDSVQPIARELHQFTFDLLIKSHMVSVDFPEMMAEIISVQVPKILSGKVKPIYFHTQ
Kind of series: […] at rat AR expressed in mouse skeletal muscle C2C12 cells assessed as transcriptional activation after 24 hrs by androgen-specific response element driven luciferase reporter gene assay. The class given is functional, cell-based. For orientation: A reporter such as luciferase makes a cellular process visible.

Series [3] concerns the target T2, Androgen receptor. Kind of series: Agonist activity at rat androgen receptor expressed in mouse skeletal muscle C2C12 cells assessed as transcriptional activation after 24 hrs by androgen-specific response element driven luciferase reporter gene assay. Format: functional, cell-based.
Series [4] addresses T2, Androgen receptor. Nature of the series: Intrinsic activity at rat androgen receptor expressed in mouse skeletal muscle C2C12 cells assessed as transcriptional activation after 24 hrs by androgen-specific response element driven luciferase reporter gene assay relative to control. Format: cell-based.
The nature of series [5]: Aqueous solubility of the compound. Format: physicochemical.
A short description of series [6]: AUC in rat at 5 mg/kg, po. To be noted: plasma. The class given is ADME, organism-based. Set-up: dose 5 mg/kg, route oral.
In series [7] the test system is Rattus norvegicus. Kind of series: Anabolic activity in castrated male Harlan Sprague-Dawley rat assessed as intact growth of Levator ani muscle at 0.00001 mg/kg, po after 14 days. Format: functional. To be noted: dose 1e-05 mg/kg.
For series [8], the system named is Rattus norvegicus. Nature of the series: Anabolic activity in castrated male Harlan Sprague-Dawley rat assessed as intact growth of Levator ani muscle at 0.0001 mg/kg, po after 14 days. The class given is functional.
The test system of series [9] is Rattus norvegicus. Kind of series: Anabolic activity in castrated male Harlan Sprague-Dawley rat assessed as intact growth of Levator ani muscle at 0.001 mg/kg, po after 14 days. The class given is functional.
Series [10] deals with Rattus norvegicus. Kind of series: Anabolic activity in castrated male Harlan Sprague-Dawley rat assessed as intact growth of Levator ani muscle at 0.01 mg/kg, po after 14 days. The class given is functional.
For series [11], the system named is Rattus norvegicus. Nature of the series: Anabolic activity in castrated male Harlan Sprague-Dawley rat assessed as intact growth of Levator ani muscle at 0.03 mg/kg, po after 14 days. The class given is functional.
Series [12] deals with Rattus norvegicus. Kind of series: Anabolic activity in castrated male Harlan Sprague-Dawley rat assessed as intact growth of Levator ani muscle at 0.1 mg/kg, po after 14 days. Format: functional.
The test system of series [13] is Rattus norvegicus. Kind of series: Anabolic activity in castrated male Harlan Sprague-Dawley rat assessed as intact growth of Levator ani muscle at 0.3 mg/kg, po after 14 days. The class given is functional.
Series [14] has as its system Rattus norvegicus. Kind of series: Anabolic activity in po dosed castrated male Harlan Sprague-Dawley rat assessed as intact growth of Levator ani muscle after 14 days. The class given is functional. To be noted: 336 h.
Series [15] has as its system Rattus norvegicus. Nature of the series: Anabolic activity in castrated male Harlan Sprague-Dawley rat assessed as intact growth of prostate at 0.00001 mg/kg, po after 14 days. The class given is functional, Prostate gland. To be noted: dose 1e-05 mg/kg.
In series [16] the test system is Rattus norvegicus. Kind of series: Anabolic activity in castrated male Harlan Sprague-Dawley rat assessed as intact growth of prostate at 0.0001 mg/kg, po after 14 days. The class given is functional, Prostate gland.
Series [17] concerns Rattus norvegicus. Nature of the series: Anabolic activity in castrated male Harlan Sprague-Dawley rat assessed as intact growth of prostate at 0.001 mg/kg, po after 14 days. Format: functional, Prostate gland.
Series [18] concerns Rattus norvegicus. Nature of the series: Anabolic activity in castrated male Harlan Sprague-Dawley rat assessed as intact growth of prostate at 0.01 mg/kg, po after 14 days. Format: functional, Prostate gland.
For series [19], the system named is Rattus norvegicus. Kind of series: Anabolic activity in castrated male Harlan Sprague-Dawley rat assessed as intact growth of prostate at 0.03 mg/kg, po after 14 days. The class given is functional, Prostate gland.
Series [20] has as its system Rattus norvegicus. Kind of series: Anabolic activity in castrated male Harlan Sprague-Dawley rat assessed as intact growth of prostate at 0.1 mg/kg, po after 14 days. Format: functional, Prostate gland.
In series [21] the test system is Rattus norvegicus. Nature of the series: Anabolic activity in castrated male Harlan Sprague-Dawley rat assessed as intact growth of prostate at 0.3 mg/kg, po after 14 days. The class given is functional, Prostate gland.
Series [22] has as its system Rattus norvegicus. Kind of series: Anabolic activity in po dosed castrated male Harlan Sprague-Dawley rat assessed as intact growth of prostate after 14 days. Format: functional. To be noted: Prostate gland, 336 h.
A short description of series [23]: Chemical stability in 0.1N HCl assessed as drug remaining after 24 hrs. The class given is physicochemical. To be noted: read-out: Stability. In outline: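 Compound held in solution in 0.1 N HCl at 37 °C for 24 h, used as a model of gut pH; the percentage of intact compound remaining at 24 h was the read-out.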
Series [24] relates to Rattus norvegicus. Nature of the series: Anabolic activity in sc dosed castrated male Harlan Sprague-Dawley rat assessed as intact growth of Levator ani muscle after 14 days. Format: functional. To be noted: 336 h.
In series [25] the test system is Rattus norvegicus. Nature of the series: Anabolic activity in sc dosed castrated male Harlan Sprague-Dawley rat assessed as intact growth of prostate after 14 days. The class given is functional. To be noted: Prostate gland, 336 h.

From ChEMBL document CHEMBL1138465, “N-aryl-oxazolidin-2-imine muscle selective androgen receptor modulators enhance potency through pharmacophore reorientation” (J Med Chem, 2009) come the findings set out here.

Converted amounts (≈) assume the structure as drawn.

By Ki is commonly meant the equilibrium dissociation constant of an inhibitor or competing ligand from its target. The term EC50 denotes the concentration at which the effect is half-maximal. The term solubility denotes the concentration that dissolves in the medium under given conditions. A high value points to much dissolved substance. The AUC is the area under the concentration-time curve, a measure of exposure. The low end stands for low exposure, the high end for high exposure. The ED50 is the dose at which the effect has come halfway, by size or by number of responders.

Compound `Cc1c(/N=C2\NC[C@@H]3[C@H](O)CCN23)ccc(C#N)c1Cl` returned a Ki in [1] of 10 nM. Moreover, the EC50 in series [2] was found to be 1800 nM.

For `Cc1c(/N=C2\OC[C@@H]3[C@H](O)CCN23)ccc(C#N)c1Cl`, the Ki in [1] is 0.8 nM. For the same compound, the EC50 in [3] amounted to 4.8 nM.

In the case of `Cc1c(N2C(NC#N)N3CC[C@H](O)[C@H]3[C@@H]2C)ccc(C#N)c1Cl` (stereo partly specified), the inhibitory constant (Ki) in [1] turned out to be 17 nM. Moreover, in series [3], the EC50 is 1110 nM.

Compound `Cc1c(/N=C2\N(C(N)=O)C[C@@H]3[C@H](O)CCN23)ccc(C#N)c1Cl` gave a Ki in [1] of 19 nM. In addition, the EC50 entry in series [4] is “Active”.

Turning to `CC[C@H]1[C@@H]2[C@@H](O)CCN2C(=O)N1c1ccc(C#N)c(Cl)c1C`, the EC50 in [3] came to 1.8 nM.

`Cc1c(N2C[C@@H]3[C@H](O)CCN3C2=O)ccc(C#N)c1Cl` showed a Ki in [1] of 6 nM. In addition, the EC50 in series [3] came out at 6.4 nM.

`Cc1c(/N=C2\O[C@@H](C(F)(F)F)[C@@H]3[C@H](O)CCN23)ccc(C#N)c1Cl`: the inhibition constant (Ki) in [1] stood at 0.3 nM. In series [3], the EC50 came out at 1.4 nM.

On to `Cc1c(/N=C2\OC[C@@H]3[C@@H](O)CCN23)ccc(C#N)c1Cl`, for which the inhibition constant Ki in series [1] was 0.3 nM. Further, the EC50 in series [3] was 14 nM.

In the case of `Cc1c(/N=C2\O[C@H](C(F)(F)F)[C@@H]3[C@H](O)CCN23)ccc(C#N)c1Cl`, affinity in series [1] was put at a Ki of 2.3 nM. Besides, the concentration for a half-maximal effect (EC50) in series [3] was 1.1 nM.

Turning to `Cc1c(/N=C2\O[C@H](C(F)(F)F)[C@@H]3[C@@H](O)CCN23)ccc(C#N)c1Cl`, the inhibitory constant (Ki) in series [1] is 0.2 nM. Moreover, the concentration giving a half-maximal response (EC50) in series [3] was determined as 19 nM.

In [5], `Cc1c(N2C(=O)[C@@H]3[C@H](O)CCN3C2=O)ccc(C#N)c1Cl` showed a solubility of 19 µg/mL (≈ 62.1 µM).

Take `Cc1c(/N=C2\OC(C(C)C)[C@@H]3[C@H](O)CCN23)ccc(C#N)c1Cl` (single isomer, unassigned): the inhibition constant (Ki) in series [1] came to 0.7 nM. Besides, the half-maximal effective concentration (EC50) in series [3] came to 3.7 nM.

In series [1], `Cc1c(/N=C2\O[C@@H](C(F)(F)F)[C@@H]3[C@@H](O)CCN23)ccc(C#N)c1Cl` returned a Ki of 0.3 nM. Moreover, the 50% effective concentration (EC50) in [3] worked out at 0.2 nM. This compound displayed an AUC in [6] of 5.8 µM·h. The Activity came to 21% in series [7]; 25% in series [8]; 59% in [9]; 109.3% in [10]; 103.5% in [11]; 100.5% in series [12]. In addition, the Activity in [13] is given as 103.9%; in series [15] it was 2.6%; in series [16], 3.6%; in [17], 9.5%; in series [18], 38.8%; in series [19] it was 72.9%. For the same compound, the Activity in [20] is reported as 103%; in [21], 104.5%. For the same compound, the ED50 in [14] stood at 0.0009 mg/kg; in series [22], 0.0143 mg/kg; in [24], 0.21 mg/kg; in series [25], 0.42 mg/kg. Further, the remaining at 24 h in series [23] worked out at 0.41%.

With `Cc1c(/N=C2\N(C)C[C@@H]3[C@H](O)CCN23)ccc(C#N)c1Cl`, in series [1], the Ki worked out at 1.9 nM. The EC50 in series [3] is 44 nM.
